ChEMBL document CHEMBL4190318 (Eur J Med Chem, 2017)
The source made the active and inactive calls. The rule behind the calls is not given here.

T1: N-acylethanolamine-hydrolyzing acid amidase (Rattus norvegicus) (UniProt Q5KTC7)
T1 sequence (whole entry): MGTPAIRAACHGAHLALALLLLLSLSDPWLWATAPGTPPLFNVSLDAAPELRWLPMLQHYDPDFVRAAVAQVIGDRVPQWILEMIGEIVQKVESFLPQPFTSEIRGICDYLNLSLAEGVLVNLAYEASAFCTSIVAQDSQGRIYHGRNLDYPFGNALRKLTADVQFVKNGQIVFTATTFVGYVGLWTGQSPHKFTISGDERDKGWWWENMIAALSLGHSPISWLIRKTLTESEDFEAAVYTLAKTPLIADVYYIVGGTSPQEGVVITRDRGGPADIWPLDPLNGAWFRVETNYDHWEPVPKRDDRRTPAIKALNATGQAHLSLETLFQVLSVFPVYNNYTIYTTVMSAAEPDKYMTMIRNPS

T2: N-acylethanolamine-hydrolyzing acid amidase (Rattus norvegicus, UniProt Q5KTC7)
T2 sequence (Q5KTC7 whole entry): T1 sequence (whole entry)

T3: Acid ceramidase (Rattus norvegicus) (UniProt Q6P7S1)
T3 sequence (whole entry): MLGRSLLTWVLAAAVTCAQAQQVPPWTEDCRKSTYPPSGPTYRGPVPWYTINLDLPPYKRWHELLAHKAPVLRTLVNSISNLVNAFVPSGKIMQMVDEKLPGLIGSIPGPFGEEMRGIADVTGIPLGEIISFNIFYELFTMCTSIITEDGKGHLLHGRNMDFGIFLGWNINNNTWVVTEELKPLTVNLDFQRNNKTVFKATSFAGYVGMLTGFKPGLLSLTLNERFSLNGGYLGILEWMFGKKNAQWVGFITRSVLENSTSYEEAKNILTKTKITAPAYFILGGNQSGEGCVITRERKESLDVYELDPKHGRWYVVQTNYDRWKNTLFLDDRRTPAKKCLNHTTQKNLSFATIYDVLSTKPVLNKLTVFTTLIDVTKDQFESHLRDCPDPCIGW

B1: N-acylethanolamine-hydrolyzing acid amidase (Rattus norvegicus), Q5KTC7 (protein)
chain: T1 sequence (whole entry)

What follows are molecules tested against T1, N-acylethanolamine-hydrolyzing acid amidase (Rattus norvegicus) (assay: Inhibition of rat NAAA expressed in HEK293 cells at 50 to 250 nM using heptadecenoylethanolamide as substrate after 30 mins in presence of covalent beta-lactone NAAA inhibitor ARN077 by Yonetani-Theorell plot analysis).
With `O=C(CCCCCc1cccc(Cl)c1)N1CCOC1=O` the inhibition was “Active”.

These molecules were tested against T2, N-acylethanolamine-hydrolyzing acid amidase (assay: Inhibition of rat NAAA expressed in HEK293 cells using heptadecenoylethanolamide as substrate after 30 mins by HPLC-MS/MS analysis).
Procedure, shortened: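 Rat NAAA activity measured against heptadecenoylethanolamide (C17:1 FAE) substrate, with hydrolysis products quantified by LC-MS. IC50 derived by nonlinear regression of concentration-response curves. Runs done in triplicate (n = 3); mean ± SD of three independent experiments.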
Molecule `O=C1OCCN1C(=O)c1ccc(Oc2ccc(O)cc2)cc1` has an IC50 of over 20 µM.
`O=C(CCCCCc1cccc(CO)c1)N1CCOC1=O` was tested, and the IC50 was over 20 µM.
For `Nc1cccc(CCCCCC(=O)N2CCOC2=O)c1`, the IC50 was over 20 µM.
Molecule `O=C(CCCCCc1ccc(Br)cc1)N1CCOC1=O` has an IC50 of 8.51 µM.
For `CCCCOc1ccc(C(=O)N2CCOC2=O)cc1`, the IC50 was 1.34 µM.
Molecule `O=C(CCCCCc1ccc(Cl)cc1)N1CCOC1=O` has an IC50 of 4.6 µM.
With `CSc1ccc(CCCCCC(=O)N2CCOC2=O)cc1` the IC50 was over 20 µM.
With `O=C1OCCN1C(=O)c1ccc(Oc2cccc(Cl)c2)cc1` the IC50 was 7.74 µM.
`NC(=O)c1ccc(CCCCCC(=O)N2CCOC2=O)cc1` was tested, and the IC50 was over 20 µM.
Work on `O=C1OCCN1C(=O)c1ccc(OC2CCC(O)CC2)cc1` (stereo unspecified) yielded an IC50 of 0.21 µM.
`O=C(CCCCCc1ccc(O)c(F)c1)N1CCOC1=O` was tested, and the IC50 was 0.16 µM.
Molecule `O=C(CCCCCc1ccc(C(F)(F)F)cc1)N1CCOC1=O` has an IC50 of 1.04 µM.
For `O=C(CCCCCc1ccc(F)c(Cl)c1)N1CCOC1=O`, the IC50 was 0.026 µM.
Molecule `O=C(CCCCCc1ccccc1Cl)N1CCOC1=O` has an IC50 of over 20 µM.
For `O=C1OCCN1C(=O)c1ccc(OC2CCOCC2)cc1`, the IC50 was 0.33 µM.
In the case of `O=C1OCCN1C(=O)c1ccc(OC2CCCCC2)cc1`, the IC50 is reported as 0.092 µM.
`COc1ccc(CCCCCC(=O)N2CCOC2=O)cc1` gave an IC50 of over 20 µM.
In the case of `O=C(O)c1cccc(CCCCCC(=O)N2CCOC2=O)c1`, the IC50 is reported as over 20 µM.
In the case of `O=C1OCCN1C(=O)c1ccc(OC2CCCC2)cc1`, the IC50 is reported as 0.12 µM.
In the case of `O=C(CCCCCc1ccc(O)c(Cl)c1)N1CCOC1=O`, the IC50 is reported as over 20 µM.
`Cc1ccc(Oc2ccc(C(=O)N3CCOC3=O)cc2)cc1` gave an IC50 of 6.4 µM.
`O=C(CCCCCc1cccc(Br)c1)N1CCOC1=O` gave an IC50 of 0.43 µM.
`O=C(CCCCCc1ccc(I)cc1)N1CCOC1=O` was tested, and the IC50 was over 20 µM.
In the case of `O=C(CCCCCc1cccc(O)c1)N1CCOC1=O`, the IC50 is reported as 8.64 µM.
With `COc1cccc(CCCCCC(=O)N2CCOC2=O)c1` the IC50 was 16.3 µM.
`Cc1cccc(Oc2ccc(C(=O)N3CCOC3=O)cc2)c1` showed an IC50 of 5.21 µM.
`O=C(CCCCCc1ccccc1O)N1CCOC1=O` showed an IC50 of over 20 µM.
In the case of `CCC(CC)Oc1ccc(C(=O)N2CCOC2=O)cc1`, the IC50 is reported as 0.48 µM.
Work on `CCCCCCOc1ccc(C(=O)N2CCOC2=O)cc1` yielded an IC50 of 0.64 µM.
With `NC(=O)c1cccc(CCCCCC(=O)N2CCOC2=O)c1` the IC50 was over 20 µM.
Work on `CSc1cccc(CCCCCC(=O)N2CCOC2=O)c1` yielded an IC50 of 12.8 µM.
`Cc1ccccc1CCCCCC(=O)N1CCOC1=O` was tested, and the IC50 was over 20 µM.
Work on `O=C(CCCCCc1cccc(C(F)(F)F)c1)N1CCOC1=O` yielded an IC50 of 0.058 µM.
`Cc1ccc(CCCCCC(=O)N2CCOC2=O)cc1C` showed an IC50 of over 20 µM.
Molecule `O=C(CCCCCc1ccc(CO)cc1)N1CCOC1=O` has an IC50 of 0.19 µM.
With `Nc1ccc(CCCCCC(=O)N2CCOC2=O)cc1` the IC50 was 15.7 µM.
With `O=C(CCCCCc1cccc(I)c1)N1CCOC1=O` the IC50 was 3.12 µM.
With `O=C(O)c1ccc(CCCCCC(=O)N2CCOC2=O)cc1` the IC50 was over 20 µM.

Each molecule was assayed against T3, Acid ceramidase (Rattus norvegicus) (assay: Inhibition of rat acid ceramidase expressed in HEK293 cells assessed as remaining activity at 20 uM using N-lauroylceramide as substrate after 30 mins by LC-MS analysis (reference value: 100 +/- 21.4 %)).
Format: cell-based
`O=C(CCCCCc1ccccc1)N1CCOC1=O` gave an Activity of 90.6%.
Work on `O=C1OCCN1C(=O)c1ccc(OC2CCCCC2)cc1` yielded an Activity of 81.7%.
`O=C(CCCCCc1ccc(O)cc1)N1CCOC1=O` gave an Activity of 95.1%.
In the case of `O=C(CCCCCc1cccc(Cl)c1)N1CCOC1=O`, the Activity is reported as 85.3%.

These molecules were tested against T1, N-acylethanolamine-hydrolyzing acid amidase (Rattus norvegicus) (assay: Inhibition of rat NAAA expressed in HEK293 cells at 50 to 250 nM using heptadecenoylethanolamide as substrate after 30 mins in presence of non-covalent competitive NAAA inhibitor E8 by Yonetani-Theorell plot analysis).
Format: cell-based
`O=C(CCCCCc1cccc(Cl)c1)N1CCOC1=O` was tested, and the inhibition was “Active”.

These molecules were tested on O=C(CCCCCc1ccc(Cl)cc1)N1CCOC1=O (assay: (§1) Inhibition of rat NAAA expressed in HEK293 cells assessed as Km for substrate in presence of varying concentration of heptadecenoylethanolamide substrate after 30 mins by Michaelis-Menten plot analysis (reference value: 1395 +/- 260 microM)).
Format: cell-based
For B1, the Km was 1670 µM.

Each molecule was assayed on O=C(CCCCCc1cccc(Cl)c1)N1CCOC1=O (assay: as §1).
Format: cell-based
B1 showed a Km of 1280 µM.

What follows are molecules tested against T1, N-acylethanolamine-hydrolyzing acid amidase (Rattus norvegicus) (assay: Reversible inhibition of rat NAAA expressed in HEK293 cells at 10 fold IC50 preincubated for 10 mins followed by 100 fold dilution using heptadecenoylethanolamide as substrate by HPLC-MS/MS analysis).
Format: cell-based
With `O=C(CCCCCc1cccc(Cl)c1)N1CCOC1=O` the inhibition was “Active”.

Each molecule was assayed against N-acylethanolamine acid amidase (Rattus norvegicus) (assay: Inhibition of rat N-acylethanolamine acid amidase expressed in HEK293 cells using heptadecenoylethanolamide as substrate after 30 mins by LC-MS analysis).
With `O=C(CCCCCc1ccccc1)N1CCOC1=O` the IC50 was 0.27 µM.
For `O=C1OCCN1C(=O)c1ccc(OC2CCCCC2)cc1`, the IC50 was 0.092 µM.

The molecules below were run on O=C(CCCCCc1ccc(Cl)cc1)N1CCOC1=O (assay: (§2) Inhibition of rat NAAA expressed in HEK293 cells assessed as enzyme Vmax per mg protein in presence of varying concentration of heptadecenoylethanolamide substrate after 30 mins by Michaelis-Menten plot analysis (reference value: 9383 +/- 937 nmol/min)).
Format: cell-based
B1 showed a Vmax of 9900 nmol/min/mg.

Each molecule was assayed on O=C(CCCCCc1cccc(Cl)c1)N1CCOC1=O (assay: as §2).
Format: cell-based
B1 was tested, and the Vmax was 2790 nmol/min/mg.
